Most compounds without a hit are left out; they make up all but 2.7% or so of the library.
sPLA2-III inh: Blocks human group III sPLA2 activity. inhibition, % at 12.2 µM. QFRET BODIPY PC-A2 liposome hydrolysis, fluorescence. hit rate 0.56% among 370,000. AID 743126. Q9NZ20;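 active = inhibition above mean plus 3 SD of compounds lying within the high and low control bounds, cut at about 19% in these data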
Target sequence (Q9NZ20 whole entry, looked up): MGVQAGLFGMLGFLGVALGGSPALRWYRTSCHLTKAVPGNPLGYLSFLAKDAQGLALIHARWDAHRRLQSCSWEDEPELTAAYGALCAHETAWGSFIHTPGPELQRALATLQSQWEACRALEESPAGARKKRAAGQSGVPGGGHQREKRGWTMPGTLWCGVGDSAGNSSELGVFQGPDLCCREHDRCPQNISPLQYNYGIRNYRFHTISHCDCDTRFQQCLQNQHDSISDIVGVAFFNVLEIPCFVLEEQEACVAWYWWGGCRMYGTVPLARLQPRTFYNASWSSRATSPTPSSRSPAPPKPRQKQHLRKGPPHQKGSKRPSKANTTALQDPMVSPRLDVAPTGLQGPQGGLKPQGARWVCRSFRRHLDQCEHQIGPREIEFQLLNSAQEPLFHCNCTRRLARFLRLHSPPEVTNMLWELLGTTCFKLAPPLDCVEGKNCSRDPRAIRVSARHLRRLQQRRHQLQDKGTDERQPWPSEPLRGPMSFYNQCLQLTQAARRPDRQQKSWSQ
ASAP1 inh: ASAP1 ArfGAP inhibition. Q9ULH1. ASAP1-stimulated ARF1 GTP hydrolysis, GDP FP detection. inhibition, % at 16.5 µM. hit rate 0.19% among 360,000. AID 624377; in the data active = inhibition above about 25%
ARFGAP1 inh: rat ARFGAP1 inhibition. Q62848. Arfgap1-stimulated ARF1 GTP hydrolysis, GDP FP detection. inhibition, % at 16.5 µM. hit rate 0.26% among 360,000. AID 651572;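 active = inhibition above a per-plate limit, mean inhibition of low control wells plus 3 SD, cut at about 25% in these data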
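Material: truncated rat Arfgap1 GAP domain; Incubation: compound-enzyme preincubation 20 min, reaction 120 min, detection 60 min, 25 °C; Read-out: percent inhibition of Arfgap1-stimulated GTP hydrolysis; Technique: FP, GDP Alexa 633 tracer displaced from anti-GDP antibody, 620/688 nm; Controls: No-Arfgap1 wells (100%) versus DMSO full-reaction wells (0%); Replication: single well per compound.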
NR1D1 modulator: modulators of human Rev-erb alpha DNA binding; P20393; activity, % at 10 µM; AID 1259318; hit rate 0.79% among 370,000; Rev-erbα–FITC-DNA binding, fluorescence polarization, 90 min;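 active = activity above about 14%, limit read from the data; passing the limit was not always enough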
MsrA inh: inhibits bovine methionine sulfoxide reductase A; purified bovine MsrA, absorbance read-out; inhibition, % at 15.5 µM; hit rate 0.75% among 360,000; in the data active = inhibition above about 4.5%
MsrA act: activators of bovine methionine sulfoxide reductase A; activation, % at 10.6 µM; purified bovine MsrA, absorbance read-out; AID 602163; hit rate 0.3% among 360,000; in the data active = activation above about 7.5%
sPLA2 confirm: human GIII-sPLA2 inhibition, confirmation. shares compounds with sPLA2-III inh. recombinant hGIII-sPLA2, BODIPY PC-A2 QFRET fluorescence. inhibition, % at 12.2 µM. hit rate 34% among 2,000;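 active = mean inhibition across triplicates above the hit cutoff set in the earlier primary screen, cut at about 19% in these data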
535nm interf: optically interferes with 535nm fluorescence in sPLA2 counter-screen | hit rate 8.5% among 2,000 | shares compounds with sPLA2-III inh | inhibition, % at 12.2 µM | BODIPY FL product fluorescence interference, QFRET;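 active = average inhibition above the solvent-only control mean plus 3 SD, cut at about 6% in these data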
A number is an active result; i = inactive; nt = no result given.

SMILES | sPLA2-III inh | ASAP1 inh | ARFGAP1 inh | NR1D1 modulator | MsrA inh | MsrA act | sPLA2 confirm | 535nm interf
Cc1cc(-n2c(C)cc(C(=O)CSc3ccccn3)c2C)no1 | i | i | i | i | i | i | nt | nt
CCCCc1ccc(NC(=S)N2CCCC2)cc1 | 20 | i | i | i | i | i | i | i
CCOc1ccc(NCC2CCOC(C)(C)C2)cc1 (stereo not drawn) | 19.6 | i | i | i | i | i | i | i
COc1ccc2[nH]c3c(c2c1)CCN[C@]31C(=O)N(Cc2cn(Cc3ccccc3)nn2)c2ccc(F)cc21 | i | nt | nt | i | nt | nt | nt | nt
COc1cc(CNC23CC4CC(CC(C4)C2)C3)ccc1OCc1ccccc1 | 22 | i | i | i | i | i | i | i
O=C(CSc1nc2ccccc2s1)CSc1nc2ccccc2s1 | i | i | i | i | i | i | nt | nt
C=CCN(CC#Cc1ccccc1)Cc1ccc(OC)cc1 | i | nt | nt | i | nt | nt | nt | nt
CC(C)NC[C@@H](O)c1ccc(O)c(O)c1 | i | i | i | i | i | i | nt | nt
O=C(Nc1ccc2c(c1)Cc1cc([N+](=O)[O-])ccc1-2)C(F)(F)F | i | i | i | i | i | i | nt | nt
O=C(Nc1ccc(SC(F)F)cc1)c1ccc2c(=O)n3c(nc2c1)CCC3 | i | i | i | i | i | i | nt | nt
C[C@H]1CN([C@@H](C)CO)C(=O)c2cc(Br)cnc2O[C@@H]1CN(C)C(=O)C1CCC1 | i | i | i | i | i | i | nt | nt
COc1ccc(OC)c2sc(NNC(=O)C3COc4ccccc4O3)nc12 (stereo not drawn) | 21.4 | i | i | i | i | i | i | i
COC(=O)c1ccc(-c2ccc(/C=N/NC(=O)CC3(C)OCCCO3)o2)cc1 | i | i | i | i | i | i | nt | nt
Cc1cccc(C(=O)NC(=S)N2CCN(C(=S)NC(=O)c3cccc(C)c3)CC2)c1 | 29 | i | i | i | i | i | i | i
O=C(c1ccc2c(c1)OCO2)N1CCC(Oc2cccnc2)CC1 | i | nt | nt | i | nt | nt | nt | nt
C[C@H](CO)N1C[C@H](C)[C@@H](CN(C)C(=O)Nc2ccccc2)Oc2ccc(NC(=O)Nc3ccccc3)cc2C1=O | i | i | i | i | i | i | nt | nt
CC(C)N1CCCCC(NC(=O)c2ccccc2)C1=O (stereo not drawn) | 22.1 | nt | nt | i | nt | nt | i | i
Cc1ccccc1C(=O)NNC(=O)c1cc(N)cc([N+](=O)[O-])c1 | i | i | i | i | i | i | nt | nt
CS(=O)(=O)Oc1ccc(/C=N/NC(=O)c2ccncc2)cc1 | 19 | i | i | i | i | i | i | i
Cc1cccc(NC(=O)[C@H]2CC(=O)O[C@@H]2c2ccccc2)c1C | i | nt | nt | i | nt | nt | nt | nt
O=P(O)(O)CCP(=O)(c1ccccc1)c1ccccc1 | i | i | i | i | i | i | nt | nt
C=CCc1cc(Cl)ccc1OCCCNC(C)C | 23 | i | i | i | i | i | i | i
N=C(N)SCc1ccccc1Cl | 33.9 | i | i | i | i | i | i | i
N#CC(C#N)=c1ccc2c(c1)NC1(CCCCC1)N=2 | 38.3 | i | i | i | i | i | 60.9 | 18.5
C[C@@H]1CC2C3C[C@H](F)C4=CC(=O)C=C[C@]4(C)[C@@]3(F)[C@@H](O)C[C@]2(C)[C@@]1(O)C(=O)COC(=O)C(C)(C)C (stereo partly drawn) | nt | nt | nt | i | nt | nt | nt | nt
SMILES | sPLA2-III inh | ASAP1 inh | ARFGAP1 inh | NR1D1 modulator | MsrA inh | MsrA act | sPLA2 confirm | 535nm interf
S=c1[nH]nc(-c2ccccc2Cl)n1/N=C/C=C/c1ccco1 | i | i | i | i | i | i | nt | nt
CCCCNc1nc2c(S(=O)(=O)c3ccccc3)nnn2c2ccccc12 | 19.5 | i | i | i | i | i | i | i
CCC(=O)O[C@H]1CCC2C3CCc4cc(O)ccc4C3CC[C@@]21C (stereo partly drawn) | nt | nt | nt | i | nt | nt | nt | nt
O=C(OCC(=O)C12CC3CC(CC(C3)C1)C2)c1ccccc1O | 19.2 | i | i | i | i | i | i | i
O=C(/C=C/c1ccc(Cl)c(Cl)c1)NCc1ccco1 | i | i | i | i | i | i | nt | nt
CCOCCCNC(=S)Nc1ccc(Br)cc1Cl | 20.1 | i | i | i | i | i | i | i
